Results published in ChEMBL document CHEMBL1155643, “Isolation of a novel protein tyrosine phosphatase inhibitor, 2-methyl-fervenulone, and its precursors from Streptomyces” (J Nat Prod, 2000).
Calls of active or inactive are those of the source. No cut-off for these calls is given here.

Columns and labels:
[1] = system: Yersinia sp.; assay: Inhibition of Yersinia sp. protein tyrosine phosphatase yop at 1 uM relative to control; parameters: scale not given: the % may be the effect or the level left
Summary of the method: (§1)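 Commercial phosphatase. pNPP dephosphorylation with 2 mM pNPP in 50 mM sodium acetate pH 5.5, 0.5 mg/mL BSA, 0.5 mM dithiothreitol, at 30 °C. Reactions stopped within the linear phase. Activity expressed as percent of the control without inhibitor. Mean of three separate enzyme preparations, each assayed in duplicate, ± S.D.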

[2] = Inhibition of protein tyrosine phosphatase epsilon D1D2 domain at 1 uM relative to control; parameters: scale not given: the % may be the effect or the level left
Summary of the method: (§2)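 Bacterially expressed, purified PTPα or PTPε. pNPP (2 mM) dephosphorylation in 50 mM sodium acetate pH 5.5 with 0.5 mg/mL BSA and 0.5 mM DTT, at 30 °C, stopped during the linear phase. Percent activity relative to the uninhibited control. Average of three enzyme preparations, each run in duplicate, ± S.D.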

[3] = Inhibition of protein tyrosine phosphatase CD45 domain at 1 uM relative to control; parameters: scale not given: the % may be the effect or the level left; summary of the method: as §1
[4] = molecular target: T1, Tyrosine-protein phosphatase non-receptor type 2 (Homo sapiens) (UniProt P17706); assay: Inhibition of TCPTP at 1 uM relative to control; parameters: scale not given: the % may be the effect or the level left; summary of the method: as §1
T1 sequence (whole entry): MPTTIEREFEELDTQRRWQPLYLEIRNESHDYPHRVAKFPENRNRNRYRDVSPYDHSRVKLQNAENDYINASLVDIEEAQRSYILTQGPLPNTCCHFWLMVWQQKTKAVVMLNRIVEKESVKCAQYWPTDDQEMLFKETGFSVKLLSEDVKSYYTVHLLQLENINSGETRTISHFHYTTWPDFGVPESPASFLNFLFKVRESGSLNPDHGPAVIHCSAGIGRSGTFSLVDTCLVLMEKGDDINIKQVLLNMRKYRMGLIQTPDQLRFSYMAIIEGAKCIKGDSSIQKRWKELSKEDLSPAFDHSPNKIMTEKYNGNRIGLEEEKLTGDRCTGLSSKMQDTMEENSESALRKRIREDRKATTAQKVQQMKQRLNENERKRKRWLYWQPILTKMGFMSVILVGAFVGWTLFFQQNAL

[5] = Inhibition of protein tyrosine phosphatase alpha D1D2 domain at 1 uM relative to control; parameters: scale not given: the % may be the effect or the level left; summary of the method: as §2
[6] = Inhibition of protein tyrosine phosphatase LAR-D1 domain at 1 uM relative to control; parameters: scale not given: the % may be the effect or the level left; summary of the method: as §1
[7] = molecular target: T2, Serine/threonine-protein phosphatase (Enterobacteria phage lambda) (UniProt P03772); assay: Inhibition of enterobactera phage lambda PP at 1 uM relative to control; parameters: scale not given: the % may be the effect or the level left
T2 sequence (whole entry): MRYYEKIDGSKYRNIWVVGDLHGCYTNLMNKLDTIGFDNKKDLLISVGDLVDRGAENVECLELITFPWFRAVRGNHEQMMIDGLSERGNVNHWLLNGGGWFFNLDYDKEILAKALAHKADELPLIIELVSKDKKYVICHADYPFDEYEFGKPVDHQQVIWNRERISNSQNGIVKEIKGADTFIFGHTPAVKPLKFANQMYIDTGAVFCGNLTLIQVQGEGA
Summary of the method: (§3)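 Commercial enzyme acting on 2 mM pNPP in 50 mM sodium acetate with 0.5 mg/mL BSA and 0.5 mM DTT, at 30 °C, linear phase. pH 7 for CIP; pH 5.5 plus 2 mM Mn2+ for λPP. Percent of the no-inhibitor control. Three enzyme preparations, each in duplicate, ± S.D.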

[8] = organism: Bos taurus; assay: Inhibition of calf intestinal alkaline phosphatase at 1 uM relative to control; parameters: scale not given: the % may be the effect or the level left; summary of the method: as §3
[9] = system: Mycolicibacterium smegmatis; assay: Antimicrobial activity against Mycobacterium smegmatis at 50 uM; assay type: functional, organism-based
[10] = system: Mycolicibacterium smegmatis; assay: Antimicrobial activity against Mycobacterium smegmatis at 100 uM; assay type: functional, organism-based
[11] = system: Staphylococcus aureus; assay: Antimicrobial activity against Staphylococcus aureus at 50 uM; assay type: functional, organism-based
[12] = system: Staphylococcus aureus; assay: Antimicrobial activity against Staphylococcus aureus at 100 uM; assay type: functional, organism-based
[13] = system: Escherichia coli; assay: Antimicrobial activity against Escherichia coli at 50 uM; assay type: functional, organism-based
[14] = system: Escherichia coli; assay: Antimicrobial activity against Escherichia coli at 100 uM; assay type: functional, organism-based
[15] = system: Enterococcus faecalis; assay: Antimicrobial activity against Enterococcus faecalis at 50 uM; assay type: functional, organism-based
[16] = system: Enterococcus faecalis; assay: Antimicrobial activity against Enterococcus faecalis at 100 uM; assay type: functional, organism-based
[17] = system: Proteus vulgaris; assay: Antimicrobial activity against Proteus vulgaris at 50 uM; assay type: functional, organism-based
[18] = system: Proteus vulgaris; assay: Antimicrobial activity against Proteus vulgaris at 100 uM; assay type: functional, organism-based
[19] = system: Pseudomonas aeruginosa; assay: Antimicrobial activity against Pseudomonas aeruginosa at 50 uM; assay type: functional, organism-based
[20] = system: Pseudomonas aeruginosa; assay: Antimicrobial activity against Pseudomonas aeruginosa at 100 uM; assay type: functional, organism-based
[21] = system: Candida albicans; assay: Antimicrobial activity against Candida albicans at 50 uM; assay type: functional, organism-based
[22] = system: Candida albicans; assay: Antimicrobial activity against Candida albicans at 100 uM; assay type: functional, organism-based
[23] = system: Curvularia; assay: Antimicrobial activity against Curvularia sp. at 50 uM; assay type: functional, organism-based
[24] = system: Curvularia; assay: Antimicrobial activity against Curvularia sp. at 100 uM; assay type: functional, organism-based

Compound | Activity [1] [%] | Activity [2] [%] | Activity [3] [%] | Activity [4] [%] | Activity [5] [%] | Activity [6] [%] | Activity [7] [%] | Activity [8] [%] | other results
Cn1nc2c(nc1=O)c(=O)n(C)c(=O)n2C | 10 | 17 | 15 | 34 | 17 | 17 | 48 | 100 | Activity [9]: inactive; Activity [10]: inactive; Activity [11]: inactive; Activity [12]: inactive; Activity [13]: inactive; Activity [14]: inactive; Activity [15]: inactive; Activity [16]: inactive; Activity [17]: inactive; Activity [18]: inactive; Activity [19]: inactive; Activity [20]: inactive; Activity [21]: inactive; Activity [22]: inactive; Activity [23]: inactive; Activity [24]: inactive
Cn1nc2c(nc1=O)n(C)c(=O)n2C | 95 | 99 | 96 | 99 | 98 | 97 | 100 | 99 | –
